# Legend:
# [1] = molecular target: T1, Proteasome Macropain subunit MB1 (Homo sapiens) (UniProt P28074); assay: Inhibition of chymotrypsin-like activity of human 20S proteasome beta5 subunit at 50 uM using Suc-LLVY-Glo as substrate incubated for 2 hrs followed by substrate addition and measured for 10 mins by bioluminescent assay relative to control; conditions: time 130.0 min
# T1 sequence (whole entry): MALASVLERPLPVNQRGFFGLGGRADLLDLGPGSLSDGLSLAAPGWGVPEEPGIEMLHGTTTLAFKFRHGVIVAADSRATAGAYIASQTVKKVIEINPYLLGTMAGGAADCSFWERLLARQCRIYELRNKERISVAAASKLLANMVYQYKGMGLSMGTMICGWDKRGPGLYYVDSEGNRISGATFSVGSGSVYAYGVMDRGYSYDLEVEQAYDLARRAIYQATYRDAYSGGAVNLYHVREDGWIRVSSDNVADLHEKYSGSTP
# Method in brief: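 Human constitutive 20S proteasome (1 µg/mL) was incubated with compound for 2 h at 25 °C in 10 mM HEPES pH 7.6 with 1% DMSO final. Suc-LLVY-Glo substrate was then added, and luminescence was read over 10 min. Inhibition rate was calculated against the uninhibited signal.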
# [2] = molecular target: T2, Proteasome Macropain subunit MB1 (Homo sapiens, UniProt P28074); assay: Inhibition of chymotrypsin-like activity of human 20S proteasome beta5 subunit using Suc-LLVY-Glo as substrate incubated for 2 hrs followed by substrate addition and measured for 10 mins by bioluminescent assay
# T2 sequence (P28074 whole entry): T1 sequence (whole entry)
# Method in brief: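 Human constitutive 20S proteasome (1 μg/mL) was combined with compound serially diluted in 10 mM HEPES pH 7.6, with final DMSO 1% (v/v). After 2 h at 25 °C, Suc-LLVY-Glo (CT-L), Z-LRR-Glo (T-L) or Z-nLPnLD-Glo (C-L) reagent was added. Luminescence was read over 10 min, and IC50 was taken from inhibition rates.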
# A-375 = assay: Cytotoxicity against human A-375 cells assessed as reduction in cell viability after 72 hrs by Cell Titer-Glo assay; assay type: functional, cell-based; conditions: A-375, 72 h
# Method in brief: (§1)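 Cells were cultured in their respective media with 10% FBS, seeded from log phase at 1000 cells/well, and given compound after 18–24 h. After 72 h, an equal volume of CellTiter-Glo reagent was added and luminescence was read at 37 °C. IC50 came from dose-response curve fits; values are mean ± SD of three independent experiments, each in biological triplicate.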
# BGC-823 = assay: Cytotoxicity against human BGC-823 cells assessed as reduction in cell viability after 72 hrs by Cell Titer-Glo assay; assay type: functional, cell-based; conditions: BGC-823, 72 h; method in brief: as §1
# HeLa = assay: Cytotoxicity against human HeLa cells assessed as reduction in cell viability after 72 hrs by Cell Titer-Glo assay; assay type: functional, cell-based; method in brief: as §1
# A549 = assay: Cytotoxicity against human A549 cells assessed as reduction in cell viability after 72 hrs by Cell Titer-Glo assay; assay type: functional, cell-based; conditions: A549, 72 h; method in brief: as §1
# [3] = Cytotoxicity against human PC3M1E8 cells assessed as reduction in cell viability after 72 hrs by Cell Titer-Glo assay; assay type: functional, cell-based; conditions: PC3M1E8, 72 h; method in brief: as §1
# HCT-116 [4] = assay: Cytotoxicity against human HCT-116 cells assessed as reduction in cell viability after 72 hrs by Cell Titer-Glo assay; assay type: functional, cell-based; conditions: HCT-116, 72 h; method in brief: as §1
# HEK293 = assay: Cytotoxicity against human HEK293 cells assessed as reduction in cell viability after 72 hrs by Cell Titer-Glo assay; assay type: cell-based; conditions: HEK293, 72 h; method in brief: as §1
# HT-29 = assay: Cytotoxicity against human HT-29 cells assessed as reduction in cell viability after 72 hrs by Cell Titer-Glo assay; assay type: functional, cell-based; conditions: HT-29, 72 h; method in brief: as §1
# HCT-116 [5] = assay: Cell cycle arrest in human HCT-116 cells assessed as accumulation at G1 phase at 1 uM after 24 hrs by propidium iodide staining based flow cytometric analysis (reference value: 29%); assay type: functional
# HCT-116 [6] = assay: Cell cycle arrest in human HCT-116 cells assessed as accumulation at S phase at 1 uM after 24 hrs by propidium iodide staining based flow cytometric analysis (reference value: 50%); assay type: functional
# HCT-116 [7] = assay: Cell cycle arrest in human HCT-116 cells assessed as accumulation at G2/M phase at 1 uM after 24 hrs by propidium iodide staining based flow cytometric analysis (reference value: 21%); assay type: functional
SMILES,inhibition [1],IC50 [2],also measured
COc1ccc(C[C@H](NC(=O)[C@H](Cc2ccccc2)NC(=O)c2ccccc2[N+](=O)[O-])C(=O)N[C@@H](CC(C)C)C(=O)c2ccco2)cc1,> 50%,7.26 µM,–
COC[C@H](NC(=O)[C@H](CC(=O)NCCC(C)C)NS(=O)(=O)c1ccc(C)cc1)C(=O)N[C@@H](CC(C)C)C(=O)c1ccco1,> 50%,> 50 µM,–
COc1ccc(C[C@H](NC(=O)[C@H](Cc2ccccc2)NC(=O)c2ccccc2Br)C(=O)N[C@@H](CC(C)C)C(=O)c2ccco2)cc1,> 50%,> 50 µM,–
COc1ccc(C[C@H](NC(=O)[C@H](Cc2ccccc2)NC(=O)c2cnccn2)C(=O)N[C@@H](CC(C)C)C(=O)c2ccco2)cc1,> 50%,> 50 µM,–
COc1ccc(C[C@H](NC(=O)[C@H](Cc2ccccc2)NC(=O)c2ccccc2OC)C(=O)N[C@@H](CC(C)C)C(=O)c2ccco2)cc1,> 50%,> 50 µM,–
COc1ccc(C[C@H](NC(=O)OC(C)(C)C)C(=O)N[C@@H](C)C(=O)N[C@@H](CC(C)C)C(=O)c2ccco2)cc1,> 50%,12 µM,–
COC[C@H](NC(=O)[C@H](Cc1ccc(OC)cc1)NC(=O)OC(C)(C)C)C(=O)N[C@@H](CC(C)C)C(=O)c1ccco1,> 50%,5.86 µM,–
CC(C)C[C@H](NC(=O)[C@H](Cc1ccc(Cl)cc1)NC(=O)[C@H](Cc1ccccc1)NC(=O)OCc1ccccc1)C(=O)c1ccco1,> 50%,> 50 µM,–

# The next molecules have a lower IC50 [2] than those just listed; values first:
inhibition [1],IC50 [2],SMILES,also measured
> 50%,3.19 µM,COc1ccc(C[C@H](NC(=O)[C@H](Cc2ccccc2)NC(=O)c2ccccc2C)C(=O)N[C@@H](CC(C)C)C(=O)c2ccco2)cc1,–
> 50%,3.12 µM,Cc1ccc(S(=O)(=O)N[C@@H](CC(=O)NCC(C)C)C(=O)N[C@@H](C)C(=O)N[C@@H](CC(C)C)C(=O)c2ccco2)cc1,–
> 50%,2.33 µM,Cc1ccc(S(=O)(=O)N[C@@H](Cc2ccccc2)C(=O)N[C@@H](Cc2ccc(O)cc2)C(=O)N[C@@H](CC(C)C)C(=O)c2ccco2)cc1,–
> 50%,0.68 µM,COC[C@H](NC(=O)[C@H](CC(=O)NCC(C)C)NS(=O)(=O)c1ccc(C)cc1)C(=O)N[C@@H](CC(C)C)C(=O)c1ccco1,IC50 (A-375): 2.61 µM; IC50 (BGC-823): 3.96 µM; IC50 (HeLa): 2.47 µM; IC50 (A549): 17.6 µM; IC50 [3]: 3.73 µM; IC50 (HCT-116 [4]): 1.67 µM; IC50 (HEK293): > 50 µM; IC50 (HT-29): 4.85 µM; Activity (HCT-116 [5]): 27%; Activity (HCT-116 [6]): 30%; Activity (HCT-116 [7]): 43%
> 50%,0.54 µM,COc1ccc(C[C@H](NS(=O)(=O)c2ccc(C)cc2)C(=O)N[C@@H](Cc2ccc(O)cc2)C(=O)N[C@@H](CC(C)C)C(=O)c2ccco2)cc1,IC50 (A-375): 3.87 µM; IC50 (BGC-823): 8.37 µM; IC50 (HeLa): 6.35 µM; IC50 (A549): 13.1 µM; IC50 [3]: 4.98 µM; IC50 (HCT-116 [4]): 3.52 µM; IC50 (HEK293): > 50 µM; IC50 (HT-29): 5.4 µM; Activity (HCT-116 [5]): 24%; Activity (HCT-116 [6]): 25%; Activity (HCT-116 [7]): 51%
